Results collected from several papers.
Lines come from different studies, so protocols differ.
Target: Myosin light chain kinase family member 4 (MYLK4, Homo sapiens, UniProt Q86YV6)
Sequence (Q86YV6 1-388, as in one of the studies): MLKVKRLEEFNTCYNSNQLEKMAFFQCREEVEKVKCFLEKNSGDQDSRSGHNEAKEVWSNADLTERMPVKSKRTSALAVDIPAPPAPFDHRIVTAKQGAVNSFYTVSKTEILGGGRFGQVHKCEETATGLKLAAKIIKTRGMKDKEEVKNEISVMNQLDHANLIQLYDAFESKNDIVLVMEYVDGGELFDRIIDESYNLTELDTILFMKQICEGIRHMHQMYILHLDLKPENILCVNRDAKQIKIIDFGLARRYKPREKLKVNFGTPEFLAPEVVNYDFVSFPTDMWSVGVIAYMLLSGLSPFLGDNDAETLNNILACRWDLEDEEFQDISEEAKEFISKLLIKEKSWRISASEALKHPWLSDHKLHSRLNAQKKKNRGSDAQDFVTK

SMILES | effect on | action | method | tested at | measurement | value
Cc1ccc(C(=O)Nc2ccc(CN3CCN(C)CC3)c(C(F)(F)F)c2)cc1C#Cc1cnc2cccnn12 | enzyme activity | inhibitor |  | 23.5 nM | remaining activity | 92%
Nc1c(C(=O)NCc2ccc(C(=O)NCCCC3CCCCC3)cc2)cnn1-c1ccccc1 | cell-free assay |  | competition with immobilised ligand | 0.1 µM | remaining binding | 100%
Fc1cccc(-n2cnc3c(NCc4nc5c(F)c(F)ccc5[nH]4)nc(N4CCOCC4)nc32)c1 | binding |  | competition with immobilised ligand | 10 µM | binding vs control | 2.1%
O=C(Nc1cnn(-c2csc(C(=O)NC3COC3)c2)c1)Nc1ccccc1Cl | enzyme activity | inhibitor |  | 5 µM | remaining activity | 85.2%
Nc1ncnc2occ(-c3ccc(NC(=O)Nc4cc(C(F)(F)F)ccc4F)cc3)c12 | enzyme activity | inhibitor |  | 20 µM | remaining activity | 48%
CCCOc1ccc([C@@H]2[C@@H](C(=O)O)[C@H](c3ccc4c(c3)OCO4)CN2CC(=O)Nc2c(CC)cccc2CC)cc1 | cell-free assay |  | competition with immobilised ligand | 1 µM | remaining binding | 100%
O=C(Nc1cnn(-c2csc(C(=O)NC3COC3)c2)c1)Nc1c(F)cccc1Cl | enzyme activity | inhibitor |  | 5 µM | remaining activity | 91.7%
O=[N+]([O-])c1cccc2[nH]c(CNc3nc(N4CCOCC4)nc4c3ncn4-c3ccsc3)nc12 | binding |  | competition with immobilised ligand | 10 µM | binding vs control | 2.6%
